# Shown are actives, neighbours in structure and some others; about 2.2% of the full set was active somewhere.
# M1 PAM = human CHRM1 positive allosteric modulation | P11229 | CHO-K1 hM1, Fluo-8 calcium fluorescence, ACh EC20; 0% = ACh EC20, 100% = maximal ACh | activation, % at 3 µM | hit rate 0.088% among 360,000; in the data active = activation above about 19%, passing the limit was not always enough
# Target sequence (P11229 whole entry, looked up): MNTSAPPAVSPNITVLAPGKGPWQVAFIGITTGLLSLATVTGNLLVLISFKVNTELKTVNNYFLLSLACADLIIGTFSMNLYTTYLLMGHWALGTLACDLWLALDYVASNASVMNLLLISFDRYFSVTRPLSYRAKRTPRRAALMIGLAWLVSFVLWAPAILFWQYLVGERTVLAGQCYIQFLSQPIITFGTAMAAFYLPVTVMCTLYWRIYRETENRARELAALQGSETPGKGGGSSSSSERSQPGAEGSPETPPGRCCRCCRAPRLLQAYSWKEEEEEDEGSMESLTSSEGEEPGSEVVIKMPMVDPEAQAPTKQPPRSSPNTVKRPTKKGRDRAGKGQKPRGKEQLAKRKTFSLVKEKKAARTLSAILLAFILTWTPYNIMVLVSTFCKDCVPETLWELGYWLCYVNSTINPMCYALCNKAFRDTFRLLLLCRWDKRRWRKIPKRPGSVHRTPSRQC
# M5 antag = CHRM5 antagonism in calcium assay; P08912; CHO-hM5 cells, Fluo-8 calcium fluorescence, ACh EC80; inhibition, % at 3 µM; hit rate 0.59% among 360,000; AID 624040;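 active = inhibition above a per-plate cutoff, the mean of that plate's test compounds plus 3 SD, cut at about 27% in these data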
# M5 ag = CHRM5 agonism in calcium assay | P08912 | CHO-K1 hM5 cells, Fluo-8 calcium fluorescence; 0% DMSO wells, 100% maximal acetylcholine response | activation, % at 3 µM | hit rate 0.19% among 360,000 | AID 624037;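 active = activation above the run's mean over test compounds plus 3 SD, cut at about 23% in these data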;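 note: signal is peak over basal fluorescence ratio across the kinetic read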
# CHRM1 antagonist = blocks human M1 muscarinic receptor | CHO-K1 hM1, Fluo-8 calcium fluorescence, ACh EC80 antagonist | AID 588852 | hit rate 1.3% among 360,000 | inhibition, % at 3 µM;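 active = percent inhibition above its own plate's cutoff, namely the mean of that plate's compound wells plus 3 SD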;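 note: peak over basal fluorescence ratio during 140 s after agonist addition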
# M5 PAM = positive allosteric modulators of human muscarinic M5 receptor; P08912; CHO-K1 hM5, Fluo-8 calcium, ACh EC20 PAM; 0% = ACh EC20, 100% = ACh EC100; activation, % at 3 µM; hit rate 0.3% among 360,000; AID 624038;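 active = activation above the run cutoff, the mean activation of all test compounds plus 3 SD, cut at about 18% in these data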
#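 Measured by: Fluo-8 calcium fluorescence; material: human M5 receptor in CHO-K1 cells; schedule: Post-acetylcholine fluorescence recording 140 s; benchmarks: low control EC20 acetylcholine (0%), high control EC100 acetylcholine (100%); read-out: Max/basal fluorescence ratio as % of EC20–EC100 ACh window; compound: single dose, 3 µM nominal final test concentration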
# CHRM1 agonist = human M1 muscarinic receptor agonism. P11229. CHO-K1 hM1, Fluo-8 calcium fluorescence, agonist mode; 0% DMSO, 100% acetylcholine EC100. activation, % at 3 µM. hit rate 0.33% among 360,000. AID 588814;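 active = activation above the run's mean compound activation plus 3 SD, cut at about 16% in these data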;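 note: peak over basal fluorescence ratio within a 140 s kinetic read after compound addition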
# Hits are given with their value; 0 = inactive; - = no result shown.
SMILES,M1 PAM,M5 antag,M5 ag,CHRM1 antagonist,M5 PAM,CHRM1 agonist
Cn1ncc(Br)c1NC(=O)Nc1ccc(OC(F)(F)F)cc1,0,27,0,0,0,0
Cn1ccc(NC(=O)Nc2cccc([N+](=O)[O-])c2)n1,0,0,0,0,0,0
O=C(CC(c1cccs1)S(=O)(=O)c1ccccc1)c1ccc(F)cc1 (stereo unspecified),0,0,0,0,0,0
CCN(CC)CCNC(=O)c1ccc(Cl)c(S(=O)(=O)Nc2ccc(Cl)cc2)c1,0,0,0,0,0,0
CC(C)(C)N(Cc1cc2ccccc2[nH]c1=O)C(=O)C1CCCCC1,0,79,0,0,0,0
CCC(NC(=S)NCc1ccc(F)cc1)c1ccc(C(C)C)cc1 (stereo unspecified),0,0,0,97,0,0
O=C(NCCc1ccccn1)c1nc(Cn2cc(Br)cn2)no1,0,0,0,0,0,0
COc1ccc(NC(=O)COc2ccc(N(C)S(=O)(=O)c3ccc(Cl)cc3)cc2)cc1OC,0,29,0,38,0,0
CCCc1ccc(C(C)NC(=S)NCc2ccc(F)cc2)cc1 (stereo unspecified),0,0,0,44,0,0
CC1(C(=O)NS(=O)(=O)c2ccc(Cl)cc2)CCN1C(=O)c1ccccc1 (stereo unspecified),0,0,0,0,0,0
Cc1ccc(S(=O)(=O)NCc2ccc(C(=O)NCCN(Cc3ccccc3)C(C)C)cc2)cc1,0,0,0,68,0,0
CN1CCN(C(=O)C[C@H]2CC[C@H]3[C@@H](COC[C@@H](O)CN3Cc3cccc(F)c3)O2)CC1,-,0,0,-,0,-
COC(=O)c1ccccc1C(=O)N(c1ccccc1)c1ccccc1,0,0,0,0,0,0
O=C(NCCc1cnn(-c2ccccc2)c1)c1cc(COc2c(F)cccc2F)on1,0,0,0,0,0,0
CC(C)N(CC#CCC(O)(c1ccccc1)c1ccccc1)C(C)C,0,0,0,38.9,0,0
O=C(Nc1cccc([N+](=O)[O-])c1)NN1CCCCCC1,0,30,0,0,0,0
Cc1ccccc1C(=O)NCC(=O)N1CCN(C/C=C/c2ccccc2)CC1,0,0,0,33,0,23
COC(=O)[C@H](CCSC)NC(=O)NCCC1=CCCCC1,0,35,0,0,0,0
COc1ccc(Cl)cc1NC(=O)CNc1ccccc1CN(C)C1CCCCC1,0,0,0,0,0,0
C=CCNC(=O)N1CCc2[nH]c3ccc(F)cc3c2C1,0,0,0,0,0,24.5
CC(=O)Nc1ccc(OCC(O)CN2CCN(S(=O)(=O)c3ccc(NC(C)=O)cc3)CC2)cc1 (stereo unspecified),0,0,0,0,0,0
CN(CCC#N)C(=O)c1cc2c(s1)-c1ccccc1SC2,0,0,0,0,0,0
Cc1ccc(NC(=O)CN2C(=O)C3C4C=CC(C4)C3C2=O)cc1S(=O)(=O)N(C)C (stereo unspecified),0,0,0,0,0,0
CC(C)c1ccc(N=c2c([N+](=O)[O-])nn(-c3ccc4c(c3)OCCO4)n2O)cc1,0,0,0,39,0,0
COc1cccc(NC(=O)CN(C)C(=O)c2cc(-c3ccccc3)nn2-c2ccccc2)c1,24,0,0,0,0,0
SMILES,M1 PAM,M5 antag,M5 ag,CHRM1 antagonist,M5 PAM,CHRM1 agonist
CC(C)c1cc(-c2cc(C(=O)NCc3ccccc3)on2)nc(NCC2CC2)n1,0,28,36,34,0,29
Cc1cccc(C)c1OCC(=O)Nc1nnc(C2CCCO2)s1 (stereo unspecified),0,0,0,0,0,0
O=C(CCCC(=O)N(c1ccc(F)cc1)C(C(=O)NC1CCCC1)c1ccc(O)cc1)Nc1ccccn1 (stereo unspecified),0,0,0,0,0,0
O=C1CCN(Cc2ccccc2)C(=O)N1,0,0,0,0,0,0
COc1ccccc1OCCCCN1CCN(C(c2ccccc2)c2ccccc2)CC1,0,0,0,85.5,0,0
CC(C)N(CCNC(=O)c1ccc(CS(=O)(=O)c2c(Cl)cccc2Cl)o1)Cc1ccccc1,0,0,0,45,0,0
Cc1oc(C(=O)O)cc1COc1ccccc1Cl,0,0,29.7,0,41.8,0
CCOc1ccc(-c2c(C(=O)N/N=C/c3ccco3)nnn2-c2nonc2N)cc1,0,0,0,0,0,18
COc1cc(/C=N/n2c(=S)[nH]nc(C)c2=O)cc([N+](=O)[O-])c1O,0,0,0,0,0,0
CC(C)(C)CN1CCN(CCCc2ccccc2)C(CCO)C1 (stereo unspecified),0,0,0,0,0,0
CCN(CCn1cccn1)C(=O)CC1C(=O)NCCN1CCc1ccccc1 (stereo unspecified),0,0,0,0,0,0
O=C1CCC(c2ccccc2)(C2CCN(Cc3ccccc3)CC2)C(=O)N1 (stereo unspecified),0,98.9,0,98.0,0,0
COc1ccccc1Cn1c(C)c(C(=O)NCc2cccc(C)c2)sc1=O,0,0,0,0,0,0
O=S(=O)(c1cc(C(F)(F)F)ccc1Cl)N1CCN(c2ncnc3ccccc23)CC1,0,0,0,39.4,0,0
O=C(NCc1cccc(F)c1)Nc1nnc([C@@H]2C[C@H](O)[C@@H](CO)O2)s1,0,0,0,0,0,0
O=C(CCNS(=O)(=O)c1cccs1)NCc1ccco1,0,0,0,0,0,0
CCOC(=O)C1=C(C)NC(=O)NC1c1ccc(N(CC)CC)cc1 (stereo unspecified),0,0,0,30.0,0,0
COc1ccc(C(CNC(=O)COc2cc(C)ccc2Cl)N2CCCCC2)cc1 (stereo unspecified),0,0,0,0,0,0
CC[N+](CC)(CC)CC(=O)Nc1c(C)cccc1C,0,0,30,0,0,0
CCCCC(=O)N(C)c1c(C)nc2ccc(C(=O)N3CCN(C(=O)c4ccco4)CC3)cn12,0,0,0,0,0,0
Cc1sc2ncn(CC(=O)N3CCN(c4ccccc4)CC3)c(=O)c2c1S(=O)(=O)N1CCOCC1,0,0,0,0,0,0
O=C(OCC(=O)N1CCc2ccccc21)c1n[nH]c(=O)c2ccccc12,0,0,0,0,0,0
CN(CC(=O)Nc1cccc(S(=O)(=O)N2CCCC2)c1)CC(=O)Nc1ccc(Cl)c(C(F)(F)F)c1,0,0,0,26.3,0,0
Cc1ccccc1OCC(=O)NCC(c1ccco1)N1CCCCC1 (stereo unspecified),0,0,0,28,0,0
Cc1ccc(OCC(=O)Nc2ccc3c(c2)nc(CCN2CCN(C)CC2)n3C)cc1,0,0,0,0,0,0

# From PubChem BioAssay
